Experimental data published in PubChem BioAssay AID624011 (Broad Institute, 2012).
The source made the active and inactive calls.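 The calls were made as follows: active = fitted curve reaching 35% inhibition at both 405 and 600 nm absorbance, in duplicate, within twice the top valid dose; inactive = the rest, including signal rising instead of falling.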

System: not listed separately
Assay: P. aeruginosa growth delay under iron chelation, dose response, absorbance 405 nm, dry powder, set 2 (AID 624011)
Details: P. aeruginosa + EDDHA, pyoverdine absorbance 405 nm, 24-30 h; at 50 µM (top of the series)
In short: (§1)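 Assay system – Pseudomonas aeruginosa strain ATCC 15692, whole bacterial cells · Amount – bacterial inoculum at final OD600 of 0.0000005 · Also added – EDDHA, 2 µM final · Schedule – bacterial growth with compound 24-30 h at 37 °C, humidified · Technique – absorbance 405 nm (pyoverdine)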

SMILES | activity change, negative = inhibition
N#CC(c1cccc(Cl)n1)c1ccccc1OC(F)(F)F (configuration not stated) | -13.5% (inactive)
N#CC(c1ccc(C(F)(F)F)cc1)c1cccc(Cl)n1 (configuration not stated) | -7.8% (inactive)
N#CC(c1ccc(Cl)cc1Cl)c1ncccc1Cl (configuration not stated) | 5.69% (inactive)
CC(C)CC(C#N)c1ccc(Cl)cc1 (configuration not stated) | 1.37% (inactive)
CCCC(C#N)c1ccc(Cl)cc1 (configuration not stated) | 1.22% (inactive)
N#CC(c1cccc(Cl)n1)c1ccc(Cl)cc1Cl (configuration not stated) | -12.6% (inactive)
N#Cc1cccc(C(C#N)c2ccc(Cl)cc2)n1 (configuration not stated) | -11.7% (inactive)
CCCCC(C#N)c1ccc(C(F)(F)F)cc1 (configuration not stated) | -7.42% (inactive)
N#Cc1ccc(C(C#N)c2ccc(Cl)cc2)nc1 (configuration not stated) | -6.67% (inactive)
CCCCC(C#N)c1ccc(Cl)cc1 (configuration not stated) | -0.942% (inactive)
CCCCC(C#N)c1ccc(F)cc1 (configuration not stated) | -8.06% (inactive)
N#CC(CC1CC1)c1ccc(Cl)cc1 (configuration not stated) | -6.92% (inactive)
N#Cc1cccc(C(C#N)c2ccccc2OC(F)(F)F)n1 (configuration not stated) | 4.18% (inactive)
CC(C#N)(c1ccc(Cl)cc1)c1ccc(C(F)(F)F)cn1 (configuration not stated) | -3.64% (inactive)
N#Cc1ccc(C(C#N)c2ccc(Cl)cc2Cl)nc1 (configuration not stated) | 3.9% (inactive)
N#CC(c1cccc(C(F)(F)F)n1)c1ccccc1OC(F)(F)F (configuration not stated) | -5.85% (inactive)
CCCCC(C#N)c1ccc(Cl)cc1Cl (configuration not stated) | 4.33% (inactive)
CCCCC(C#N)c1ccccc1OC(F)(F)F (configuration not stated) | 1.13% (inactive)
N#CC(c1ccc(C(F)(F)F)c(Cl)n1)c1ccc(Cl)cc1Cl (configuration not stated) | 5.25% (inactive)
N#CC(c1ccc(C(F)(F)F)c(Cl)n1)c1ccc(Cl)cc1F (configuration not stated) | -8.56% (inactive)
N#CC(c1ccc(C(F)(F)F)cc1)c1cccc(C(F)(F)F)n1 (configuration not stated) | 0.339% (inactive)
Cc1ccc(C(C#N)c2ccccc2OC(F)(F)F)nc1C#N (configuration not stated) | 1.92% (inactive)
Cc1ccc(C(C#N)c2ccc(Cl)cc2)nc1 (configuration not stated) | -6.12% (inactive)
Cc1ccc(C(C#N)c2ccc(Cl)cc2)nc1C#N (configuration not stated) | -8.79% (inactive)
N#CC(c1ccc(C(F)(F)F)cc1)c1ccc(C(F)(F)F)c(Cl)n1 (configuration not stated) | 0.565% (inactive)
CCCCC(C#N)c1ccc(Cl)cc1F (configuration not stated) | -9.53% (inactive)
N#Cc1cccc(C(C#N)c2ccc(Cl)cc2Cl)n1 (configuration not stated) | -7.16% (inactive)
N#CC(c1ccc(Cl)cc1)c1ccc(C(F)(F)F)c(Cl)n1 (configuration not stated) | 1.79% (inactive)
N#CC(c1ccc(Cl)cc1)c1ccc(C(F)(F)F)cn1 (configuration not stated) | 5.88% (inactive)
N#CC(c1ccc(C(F)(F)F)c(Cl)n1)c1ccccc1OC(F)(F)F (configuration not stated) | 2.22% (inactive)

System: P. aeruginosa + EDDHA, pyoverdine absorbance 405 nm, 24-30 h
Assay: as above
Details: not given
In short: as §1

SMILES | AC35
N#CC(c1ccc(Cl)cc1)c1cccc(C(F)(F)F)n1 (configuration not stated) | 7.35 µM
N#CC(c1ccc(Cl)cc1)c1ncccc1Cl (configuration not stated) | 33.6 µM
N#CC(c1cccc(Cl)n1)c1ccc(Cl)cc1F (configuration not stated) | 19.6 µM
COc1cccc(C(C#N)c2ccc(F)cc2)n1 (configuration not stated) | > 50 µM (inactive)
N#CC(c1cccc(C(F)(F)F)n1)c1ccc(Cl)cc1F (configuration not stated) | 26.2 µM
N#CC(c1ccc(F)cc1)c1cccc(C(F)(F)F)n1 (configuration not stated) | 17.6 µM
N#CC(c1ccc(Cl)cc1)c1cccc(Cl)n1 (configuration not stated) | 18 µM
